Test results: ChEMBL document CHEMBL1151735, “Further studies with the 2-amino-1,3-thiazol-4(5H)-one class of 11beta-hydroxysteroid dehydrogenase type 1 inhibitors: reducing pregnane X receptor activity and exploring activity in a monkey pharmacodynamic model” (J Med Chem, 2008)

Assays:
Format in all cases: cell-based
[1] = target: 11-beta-hydroxysteroid dehydrogenase 1 (Homo sapiens, UniProt P28845); assay: Inhibition of human 11beta-HSD1 expressed in CHO cells assessed as conversion of cortisone to cortisol by ELISA
Sequence of 11-beta-hydroxysteroid dehydrogenase 1 (P28845 whole entry): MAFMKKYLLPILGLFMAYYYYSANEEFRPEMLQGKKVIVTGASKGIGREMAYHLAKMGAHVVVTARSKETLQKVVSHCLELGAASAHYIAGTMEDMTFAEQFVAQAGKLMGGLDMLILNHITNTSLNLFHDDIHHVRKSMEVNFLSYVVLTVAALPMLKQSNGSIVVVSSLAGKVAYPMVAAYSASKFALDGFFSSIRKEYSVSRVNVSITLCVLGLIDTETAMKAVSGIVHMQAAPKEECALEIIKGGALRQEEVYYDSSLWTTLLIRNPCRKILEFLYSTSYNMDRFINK

[2] = target: T1, PXR (nuclear receptor subfamily 1 group I member 2) (Homo sapiens, UniProt O75469); assay: Transactivation of human PXR transfected in HEK cells at 2 uM by luciferase reporter gene assay relative to 12.5 uM rifampin; details: HEK293 cells transfected with human PXR, read-out: Activity
T1 sequence (O75469 whole entry): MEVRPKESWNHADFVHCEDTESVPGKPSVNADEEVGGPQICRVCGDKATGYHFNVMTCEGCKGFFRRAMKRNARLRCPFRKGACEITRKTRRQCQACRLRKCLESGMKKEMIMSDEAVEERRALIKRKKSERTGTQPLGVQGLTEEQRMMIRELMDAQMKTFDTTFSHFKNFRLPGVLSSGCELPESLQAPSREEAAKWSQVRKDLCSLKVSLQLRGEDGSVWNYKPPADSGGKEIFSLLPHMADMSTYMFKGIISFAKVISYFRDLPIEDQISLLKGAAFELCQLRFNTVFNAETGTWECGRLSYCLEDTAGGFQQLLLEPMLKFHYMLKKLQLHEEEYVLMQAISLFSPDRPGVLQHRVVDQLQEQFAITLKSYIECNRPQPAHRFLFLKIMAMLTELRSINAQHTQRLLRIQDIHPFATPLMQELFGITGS
In short: (§1)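 HEK cells transfected with human PXR fused to a firefly luciferase reporter. Luciferase activity is expressed as percent of the 12.5 µM rifampin response. Run in triplicate; SEM reported.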

[3] = target: T2, Nuclear receptor subfamily 1 group I member 2 (Homo sapiens, UniProt O75469); assay: Transactivation of human PXR transfected in HEK cells at 20 uM by luciferase reporter gene assay relative to 12.5 uM rifampin; details: hek293, 20 µM; in short: as §1
T2 sequence (O75469 whole entry): T1 sequence (O75469 whole entry)

IC50 [1] | activity at 2 µM [2] | Activity [3] | Compound
5 nM | – | – | CC(C(=O)N[C@H]1C2CC3CC1C[C@](O)(C3)C2)N1CCN(c2ccc(C(F)(F)F)cn2)CC1 (stereo partly drawn)
– | 64% | 65% | C[C@H](NC1=NC(=O)C(C)(c2ccc(F)cc2)S1)c1ccc(F)cc1 (stereo partly drawn)
– | 6.7% | 97% | C[C@H](NC1=NC(=O)C(C)(c2ccc(C3(C(N)=O)CC3)cc2)S1)c1ccc(F)cc1 (stereo partly drawn)
– | 0.8% | 9.3% | C[C@H](NC1=NC(=O)C(C)(c2ccc(C(N)=O)cc2)S1)c1ccc(F)cc1 (stereo partly drawn)
14 nM | – | – | O=C(Nc1cccc(C(=O)N2CCC[C@@H]3CCCC[C@H]32)c1)c1ccccc1
